Converted amounts (≈) assume the structure as drawn.
Key:
[1] = tested on: Sindbis virus; assay: Minimum inhibitory concentration required to reduce sindbis virus induced cytopathogenicity by 50%; type: functional
[2] = tested on: Human alphaherpesvirus 2; assay: Minimum inhibitory concentration required to reduce Herpes simplex virus type 2 (HSV-2 strain G) induced cytopathogenicity by 50%; type: functional
[3] = tested on: Vesicular stomatitis virus; assay: Minimum inhibitory concentration required to reduce vesicular stomatitis virus (VSV) induced cytopathogenicity by 50%; type: functional
[4] = species on record: Oryctolagus cuniculus; assay: Minimum cytotoxic concentration required to cause a microscopically detectable alteration of normal cell morphology in primary rabbit kidney cells; type: functional
Method in brief: (§1)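 Cytotoxicity read microscopically as the minimum concentration producing a detectable alteration of normal cell morphology, in PRK, HeLa or Vero cell cultures. Average of two to three separate experiments.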

[5] = tested on: L1210; assay: Minimum inhibitory concentration required to reduce incorporation of [methyl-3H]dThd into TCA-insoluble material from murine leukemia L1210 cells; type: functional; details: Mus musculus
Method in brief: (§2)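 Murine L1210 leukemia cells; MIC50 is the concentration reducing cell growth, or incorporation of [methyl-3H]dThd into TCA-insoluble material (DNA synthesis), by 50%. Average of at least three separate experiments.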

[6] = tested on: L1210; assay: Inhibition of murine leukemia L1210 cell growth; type: functional; details: Mus musculus; method in brief: as §2
[7] = tested on: L1210; assay: Minimum inhibitory concentration required to reduce incorporation of [5-3H]-Urd into TCA-insoluble material from murine leukemia L1210 cells; type: functional; details: Mus musculus
Method in brief: (§3)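 Murine L1210 leukemia cells were exposed to compound and incorporation of [4,5-3H]leucine (protein) or [5-3H]Urd (RNA) into TCA-insoluble material was measured. MIC50 is the concentration reducing incorporation by 50%. Values are averages of at least three separate experiments.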

[8] = tested on: Vero; assay: Minimum cytotoxic concentration required to cause a microscopically detectable alteration of normal cell morphology in Vero cells; type: functional, Chlorocebus sabaeus; method in brief: as §1
[9] = tested on: Human respirovirus 3; assay: Minimum inhibitory concentration required to reduce parainfluenza type 3 induced cytopathogenicity by 50%; type: functional
[10] = tested on: L1210; assay: Minimum inhibitory concentration required to reduce incorporation of [4,5-3H]leucine into TCA-insoluble material from murine leukemia L1210 cells; type: functional; details: Mus musculus; method in brief: as §3
[11] = tested on: Vesicular stomatitis virus; assay: Minimum inhibitory concentration required to reduce Vesicular stomatitis virus (VSV) induced cytopathogenicity by 50%; type: functional
[12] = tested on: HeLa; assay: Minimum cytotoxic concentration required to cause a microscopically detectable alteration of normal cell morphology in Hela cells; type: functional, Homo sapiens; method in brief: as §1
[13] = tested on: Human alphaherpesvirus 1; assay: Minimum inhibitory concentration required to reduce Herpes simplex virus type 1 (HSV-1, strain KOS) induced cytopathogenicity by 50%; type: functional
[14] = tested on: Measles morbillivirus; assay: Minimum inhibitory concentration required to reduce measles virus induced cytopathogenicity by 50%; type: functional
[15] = tested on: Poliovirus 1; assay: Minimum inhibitory concentration required to reduce Polio virus type 1 induced cytopathogenicity by 50%; type: functional; details: Enterovirus C
[16] = tested on: Mammalian orthoreovirus 1; assay: Minimum inhibitory concentration required to reduce reo virus type 1 induced cytopathogenicity by 50%; type: functional
[17] = tested on: Coxsackievirus B4; assay: Minimum inhibitory concentration required to reduce Coxsackie virus type B-4-induced cytopathogenicity by 50%; type: functional

Compound	MIC50 [1]	MIC50 [2]	MIC50 [3]	MTC [4]	MIC50 [5]	MIC50 [6]	MIC50 [7]	MTC [8]	MIC50 [9]	MIC50 [10]	MIC50 [11]	MTC [12]	MIC50 [13]	MIC50 [14]	MIC50 [15]	MIC50 [16]	MIC50 [17]	MIC50 ([17]; Enterovirus B, read-out: MIC50)
Nc1ncnc2c1ccn2C1OC(CO)CC1O (stereo unspecified)	> 100 µg/mL	> 10 µg/mL	> 10 µg/mL	10 µg/mL	90 µg/mL (≈ 360 µM)	0.38 µg/mL (≈ 1.52 µM)	3.2 µg/mL (≈ 12.8 µM)	100 µg/mL	20 µg/mL (≈ 79.9 µM)	2.08 µg/mL (≈ 8.31 µM)	20 µg/mL (≈ 79.9 µM)	40 µg/mL	> 10 µg/mL	> 100 µg/mL	2 µg/mL (≈ 7.99 µM)	10 µg/mL (≈ 40 µM)	–	–
NC(=O)c1cn([C@@H]2O[C@H](CO)[C@@H](O)[C@@H]2O)c2ncnc(N)c12	> 40 µg/mL	1 µg/mL (≈ 3.23 µM)	3 µg/mL (≈ 9.7 µM)	40 µg/mL	50 µg/mL (≈ 162 µM)	0.98 µg/mL (≈ 3.17 µM)	5.85 µg/mL (≈ 18.9 µM)	40 µg/mL	1 µg/mL (≈ 3.23 µM)	2.2 µg/mL (≈ 7.11 µM)	1.5 µg/mL (≈ 4.85 µM)	10 µg/mL	4 µg/mL (≈ 12.9 µM)	10 µg/mL (≈ 32.3 µM)	> 10 µg/mL	6 µg/mL (≈ 19.4 µM)	–	–
Nc1ncnc2c1ccn2[C@@H]1O[C@H](CO)[C@H](O)[C@H]1O	> 40 µg/mL	0.07 µg/mL (≈ 0.263 µM)	> 10 µg/mL	10 µg/mL	6.7 µg/mL (≈ 25.2 µM)	0.248 µg/mL (≈ 0.931 µM)	–	40 µg/mL	> 40 µg/mL	–	> 4 µg/mL	4 µg/mL	0.2 µg/mL (≈ 0.751 µM)	> 40 µg/mL	> 4 µg/mL	> 40 µg/mL	–	–
NC(=O)c1cn([C@H]2C[C@H](O)[C@@H](CO)O2)c2ncnc(N)c12	> 10 µg/mL	1 µg/mL (≈ 3.41 µM)	2 µg/mL (≈ 6.82 µM)	10 µg/mL	16 µg/mL (≈ 54.6 µM)	1.21 µg/mL (≈ 4.13 µM)	–	10 µg/mL	> 10 µg/mL	–	1 µg/mL (≈ 3.41 µM)	10 µg/mL	2 µg/mL (≈ 6.82 µM)	> 10 µg/mL	> 10 µg/mL	> 10 µg/mL	–	–
N#Cc1cn([C@H]2C[C@H](O)[C@@H](CO)O2)c2ncnc(N)c12	> 1 µg/mL	0.3 µg/mL (≈ 1.09 µM)	0.5 µg/mL (≈ 1.82 µM)	4 µg/mL	10 µg/mL (≈ 36.3 µM)	0.109 µg/mL (≈ 0.396 µM)	0.34 µg/mL (≈ 1.24 µM)	1 µg/mL	> 1 µg/mL	0.265 µg/mL (≈ 0.963 µM)	0.08 µg/mL (≈ 0.291 µM)	4 µg/mL	> 1 µg/mL	0.5 µg/mL (≈ 1.82 µM)	> 4 µg/mL	> 1 µg/mL	–	–
Nc1ncnc2c1ccn2[C@H]1C[C@H](O)[C@@H](CO)O1 [2'-Deoxytubercidin]	> 400 µg/mL	40 µg/mL (≈ 160 µM)	125 µg/mL (≈ 499 µM)	>400 µg/mL	127 µg/mL (≈ 507 µM)	23 µg/mL (≈ 91.9 µM)	205 µg/mL (≈ 819 µM)	>400 µg/mL	40 µg/mL (≈ 160 µM)	44 µg/mL (≈ 176 µM)	150 µg/mL (≈ 599 µM)	>400 µg/mL	50 µg/mL (≈ 200 µM)	> 200 µg/mL	150 µg/mL (≈ 599 µM)	200 µg/mL (≈ 799 µM)	–	–
Nc1ncnc2c([C@@H]3O[C@H](CO)[C@@H](O)[C@H]3O)[nH]nc12 [FORMYCIN]	> 10 µg/mL	8 µg/mL (≈ 29.9 µM)	10 µg/mL (≈ 37.4 µM)	20 µg/mL	7.5 µg/mL (≈ 28.1 µM)	3.7 µg/mL (≈ 13.8 µM)	25.7 µg/mL (≈ 96.2 µM)	10 µg/mL	2 µg/mL (≈ 7.48 µM)	5.5 µg/mL (≈ 20.6 µM)	> 1 µg/mL	1 µg/mL	10 µg/mL (≈ 37.4 µM)	> 10 µg/mL	> 1 µg/mL	> 10 µg/mL	–	–
NC(=O)c1ncn([C@@H]2O[C@H](CO)[C@@H](O)[C@H]2O)n1 [RIBAVIRIN]	65 µg/mL (≈ 266 µM)	> 400 µg/mL	300 µg/mL (≈ 1230 µM)	>400 µg/mL	–	–	–	>400 µg/mL	50 µg/mL (≈ 205 µM)	–	4 µg/mL (≈ 16.4 µM)	>400 µg/mL	> 400 µg/mL	30 µg/mL (≈ 123 µM)	20 µg/mL (≈ 81.9 µM)	75 µg/mL (≈ 307 µM)	70 µg/mL (≈ 287 µM)	40 µg/mL (≈ 164 µM)
NC(=O)c1cn([C@@H]2O[C@H](CO)[C@@H](O)[C@H]2O)c2ncnc(N)c12 [SANGIVAMYCIN]	> 0.4 µg/mL	0.07 µg/mL (≈ 0.226 µM)	0.02 µg/mL (≈ 0.0647 µM)	1 µg/mL	> 100 µg/mL	0.019 µg/mL (≈ 0.0614 µM)	–	0.4 µg/mL	0.02 µg/mL (≈ 0.0647 µM)	0.014 µg/mL (≈ 0.0453 µM)	0.04 µg/mL (≈ 0.129 µM)	0.4 µg/mL	0.07 µg/mL (≈ 0.226 µM)	–	0.07 µg/mL (≈ 0.226 µM)	> 0.4 µg/mL	–	–
N#Cc1cn([C@@H]2O[C@H](CO)[C@@H](O)[C@H]2O)c2ncnc(N)c12 [TOYOCAMYCIN]	> 0.04 µg/mL	> 0.04 µg/mL	> 0.04 µg/mL	0.04 µg/mL	38 µg/mL (≈ 130 µM)	0.006 µg/mL (≈ 0.0206 µM)	0.071 µg/mL (≈ 0.244 µM)	0.04 µg/mL	> 0.04 µg/mL	0.039 µg/mL (≈ 0.134 µM)	0.07 µg/mL (≈ 0.24 µM)	0.4 µg/mL	> 0.04 µg/mL	–	> 0.4 µg/mL	> 0.04 µg/mL	–	–
